Source: the RNAGym collection of RNA variant scans (doi:10.1038/s41586-018-0170-7)

B1: tRNA (parent)
chain: GUUCCGUUGGCGUAAUGGUAACGCGUCUCCCUCCUAAGGAGAAGACUGCGGGUUCGAGUCCCGUACGGAACG

Variants of: B1
Experiment: yeast fitness, log relative to wild type (ln ratio); higher = fitter; tRNA-Arg(CCU), competitive growth, 37 C, 1 M NaCl
Method in brief: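 BY4742 cells without the chromosomal tRNA-Arg(CCU) gene carried a combinatorial variant library on a HIS3 centromeric plasmid, from two independent transformations. After 4 generations in SC-HIS at 30 °C, pools spent ~6.5 generations (~26.5 h) in SC-HIS 1M NaCl at 37 °C, giving three outputs per input, and 125 bp paired-end Illumina reads counted the variants. Fitness is the natural log of each genotype's generations over the wild type's, with generations taken as OD-scaled log2 output/input frequency weighted by inverse variance across replicates.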

Variant	yeast fitness (ln)
AGUCCUUUGGCGUAAUGGUAACGCGUUUCCCUCCUAAGGAGACGAUUGCGGGUUCGAGUCCCGUAUGGGGCG	-0.476
GCUCCGUUGGCGUAAUGGUAACGCGUUUCCCUCCUAAGGAGACGACUGCGGGUUCGAGUCCCGUAUGGGUCG	-0.439
AGUCCGUUGGCGUAAUGGUAACGCGUCUCCCUCCUAAGGAGACGAUUGCGGGUUCGAGUCCCGUACGGAUUG	-0.00171
GGUCCAUUGGCGUAAUGGUAACGCGUUUCCCUCCUAAGGAGACGAUUGCGGGUUCGAGUCCCGUAAGGAGCG	-0.132
AUUCCAUUGGCGUAAUGGUAACGCGUUUCCCUCCUAAGGAGACGACUGCGGGUUCGAGUCCCGUACGGAUCG	-0.3
GGUCCAUUGGCGUAAUGGUAACGCGUCUCCCUCCUAAGGAGACGACUGCGGGUUCGAGUCCCGUACGGAACG	-0.0921
GUUCCAUUGGCGUAAUGGUAACGCGUUUCCCUCCUAAGGAGAAGACUGCGGGUUCGAGUCCCGUACGGAACG	-0.0758
ACUCCUUUGGCGUAAUGGUAACGCGUUUCCCUCCUAAGGAGACGAUUGCGGGUUCGAGUCCCGUAUGGGUUG	-0.398
ACUCCAUUGGCGUAAUGGUAACGCGUCUCCCUCCUAAGGAGAAGAUUGCGGGUUCGAGUCCCGUACGGAUUG	-0.00949
ACUCCGUUGGCGUAAUGGUAACGCGUCUCCCUCCUAAGGAGAAGACUGCGGGUUCGAGUCCCGUACGGAACG	-0.00128
GCUCCGUUGGCGUAAUGGUAACGCGUCUCCCUCCUAAGGAGAAGACUGCGGGUUCGAGUCCCGUAAGGAACG	0.0749
GCUCCGUUGGCGUAAUGGUAACGCGUUUCCCUCCUAAGGAGAAGACUGCGGGUUCGAGUCCCGUACGGAUCG	-0.0757
GCUCCGUUGGCGUAAUGGUAACGCGUCUCCCUCCUAAGGAGACGAUUGCGGGUUCGAGUCCCGUAAGGAUUG	-0.169
AUUCCGUUGGCGUAAUGGUAACGCGUUUCCCUCCUAAGGAGACGAUUGCGGGUUCGAGUCCCGUAUGGGAUG	-0.361
AGUCCUUUGGCGUAAUGGUAACGCGUUUCCCUCCUAAGGAGACGACUGCGGGUUCGAGUCCCGUAUGGAUUG	-0.429
GGUCCUUUGGCGUAAUGGUAACGCGUUUCCCUCCUAAGGAGAAGAUUGCGGGUUCGAGUCCCGUACGGGACG	-0.255
AGUCCGUUGGCGUAAUGGUAACGCGUUUCCCUCCUAAGGAGAAGACUGCGGGUUCGAGUCCCGUACGGGUCG	-0.188
AGUCCUUUGGCGUAAUGGUAACGCGUUUCCCUCCUAAGGAGAAGACUGCGGGUUCGAGUCCCGUAAGGAAUG	-0.273
GCUCCUUUGGCGUAAUGGUAACGCGUCUCCCUCCUAAGGAGAAGACUGCGGGUUCGAGUCCCGUAAGGGGCG	-0.0222
ACUCCAUUGGCGUAAUGGUAACGCGUUUCCCUCCUAAGGAGAAGAUUGCGGGUUCGAGUCCCGUACGGGGUG	-0.489
AUUCCAUUGGCGUAAUGGUAACGCGUCUCCCUCCUAAGGAGACGACUGCGGGUUCGAGUCCCGUAUGGAUCG	-0.374
AGUCCAUUGGCGUAAUGGUAACGCGUCUCCCUCCUAAGGAGAAGAUUGCGGGUUCGAGUCCCGUAUGGAUUG	-0.00784
AGUCCUUUGGCGUAAUGGUAACGCGUCUCCCUCCUAAGGAGAAGAUUGCGGGUUCGAGUCCCGUAAGGGGUG	-0.416
GUUCCAUUGGCGUAAUGGUAACGCGUUUCCCUCCUAAGGAGACGACUGCGGGUUCGAGUCCCGUAUGGAACG	-0.0646
GUUCCUUUGGCGUAAUGGUAACGCGUUUCCCUCCUAAGGAGAAGAUUGCGGGUUCGAGUCCCGUACGGAGCG	-0.15

Variant	yeast fitness (ln)
AUUCCGUUGGCGUAAUGGUAACGCGUCUCCCUCCUAAGGAGACGACUGCGGGUUCGAGUCCCGUACGGAUUG	-0.32
GUUCCGUUGGCGUAAUGGUAACGCGUUUCCCUCCUAAGGAGAAGACUGCGGGUUCGAGUCCCGUAUGGAGCG	-0.116
GCUCCAUUGGCGUAAUGGUAACGCGUCUCCCUCCUAAGGAGACGACUGCGGGUUCGAGUCCCGUAAGGAUUG	-0.261
GGUCCUUUGGCGUAAUGGUAACGCGUUUCCCUCCUAAGGAGAAGAUUGCGGGUUCGAGUCCCGUACGGAUCG	-0.176
AGUCCUUUGGCGUAAUGGUAACGCGUUUCCCUCCUAAGGAGAAGAUUGCGGGUUCGAGUCCCGUAAGGAUUG	-0.0752
GGUCCGUUGGCGUAAUGGUAACGCGUCUCCCUCCUAAGGAGACGACUGCGGGUUCGAGUCCCGUAAGGGGUG	-0.235
AUUCCAUUGGCGUAAUGGUAACGCGUUUCCCUCCUAAGGAGACGACUGCGGGUUCGAGUCCCGUAUGGAGCG	-0.431
AGUCCAUUGGCGUAAUGGUAACGCGUCUCCCUCCUAAGGAGACGAUUGCGGGUUCGAGUCCCGUACGGGUCG	-0.0779
GGUCCAUUGGCGUAAUGGUAACGCGUUUCCCUCCUAAGGAGACGACUGCGGGUUCGAGUCCCGUAAGGAGUG	-0.23
GCUCCUUUGGCGUAAUGGUAACGCGUCUCCCUCCUAAGGAGAAGAUUGCGGGUUCGAGUCCCGUAAGGGGCG	0.0157
ACUCCGUUGGCGUAAUGGUAACGCGUUUCCCUCCUAAGGAGACGACUGCGGGUUCGAGUCCCGUACGGAGUG	-0.0249
GUUCCGUUGGCGUAAUGGUAACGCGUCUCCCUCCUAAGGAGACGACUGCGGGUUCGAGUCCCGUAAGGAUUG	-0.268
GCUCCAUUGGCGUAAUGGUAACGCGUCUCCCUCCUAAGGAGACGACUGCGGGUUCGAGUCCCGUACGGAUCG	-0.0469
GUUCCUUUGGCGUAAUGGUAACGCGUUUCCCUCCUAAGGAGACGAUUGCGGGUUCGAGUCCCGUACGGAGCG	-0.248
GGUCCAUUGGCGUAAUGGUAACGCGUCUCCCUCCUAAGGAGAAGACUGCGGGUUCGAGUCCCGUAAGGAGCG	-0.0981
GGUCCGUUGGCGUAAUGGUAACGCGUUUCCCUCCUAAGGAGAAGACUGCGGGUUCGAGUCCCGUAUGGGGCG	-0.288
AGUCCUUUGGCGUAAUGGUAACGCGUCUCCCUCCUAAGGAGAAGAUUGCGGGUUCGAGUCCCGUAAGGAGCG	-0.258
GUUCCUUUGGCGUAAUGGUAACGCGUUUCCCUCCUAAGGAGACGAUUGCGGGUUCGAGUCCCGUAAGGAGCG	-0.123
ACUCCGUUGGCGUAAUGGUAACGCGUCUCCCUCCUAAGGAGACGACUGCGGGUUCGAGUCCCGUAUGGGUUG	-0.279
ACUCCGUUGGCGUAAUGGUAACGCGUUUCCCUCCUAAGGAGAAGACUGCGGGUUCGAGUCCCGUAUGGAACG	-0.191
GGUCCGUUGGCGUAAUGGUAACGCGUCUCCCUCCUAAGGAGACGACUGCGGGUUCGAGUCCCGUACGGAUCG	-0.00614
AGUCCAUUGGCGUAAUGGUAACGCGUCUCCCUCCUAAGGAGAAGACUGCGGGUUCGAGUCCCGUACGGGGUG	-0.298
AUUCCGUUGGCGUAAUGGUAACGCGUCUCCCUCCUAAGGAGAAGAUUGCGGGUUCGAGUCCCGUAUGGAGCG	-0.104
AUUCCGUUGGCGUAAUGGUAACGCGUUUCCCUCCUAAGGAGACGAUUGCGGGUUCGAGUCCCGUAUGGGUCG	-0.4
GUUCCGUUGGCGUAAUGGUAACGCGUCUCCCUCCUAAGGAGAAGAUUGCGGGUUCGAGUCCCGUAAGGAGUG	-0.0671

Variant	yeast fitness (ln)
GUUCCAUUGGCGUAAUGGUAACGCGUUUCCCUCCUAAGGAGAAGAUUGCGGGUUCGAGUCCCGUACGGGGUG	-0.219
GUUCCAUUGGCGUAAUGGUAACGCGUCUCCCUCCUAAGGAGAAGAUUGCGGGUUCGAGUCCCGUAUGGAAUG	-0.0146
GUUCCAUUGGCGUAAUGGUAACGCGUCUCCCUCCUAAGGAGAAGAUUGCGGGUUCGAGUCCCGUAAGGAUUG	-0.211
AUUCCAUUGGCGUAAUGGUAACGCGUCUCCCUCCUAAGGAGAAGACUGCGGGUUCGAGUCCCGUAUGGAGUG	-0.0543
AUUCCAUUGGCGUAAUGGUAACGCGUUUCCCUCCUAAGGAGAAGACUGCGGGUUCGAGUCCCGUAUGGGGUG	-0.442
GCUCCAUUGGCGUAAUGGUAACGCGUCUCCCUCCUAAGGAGACGAUUGCGGGUUCGAGUCCCGUACGGGGUG	-0.101
GGUCCAUUGGCGUAAUGGUAACGCGUCUCCCUCCUAAGGAGACGACUGCGGGUUCGAGUCCCGUAUGGAACG	-0.0762
AGUCCGUUGGCGUAAUGGUAACGCGUCUCCCUCCUAAGGAGACGACUGCGGGUUCGAGUCCCGUAAGGAAUG	-0.228
ACUCCUUUGGCGUAAUGGUAACGCGUUUCCCUCCUAAGGAGACGAUUGCGGGUUCGAGUCCCGUAUGGGUCG	-0.472
GCUCCAUUGGCGUAAUGGUAACGCGUCUCCCUCCUAAGGAGACGAUUGCGGGUUCGAGUCCCGUACGGGGCG	-0.241
AGUCCGUUGGCGUAAUGGUAACGCGUUUCCCUCCUAAGGAGACGAUUGCGGGUUCGAGUCCCGUAUGGAACG	-0.231
ACUCCAUUGGCGUAAUGGUAACGCGUUUCCCUCCUAAGGAGAAGACUGCGGGUUCGAGUCCCGUACGGAUUG	-0.109
GCUCCAUUGGCGUAAUGGUAACGCGUCUCCCUCCUAAGGAGACGACUGCGGGUUCGAGUCCCGUACGGGUCG	-0.0661
GGUCCAUUGGCGUAAUGGUAACGCGUUUCCCUCCUAAGGAGACGACUGCGGGUUCGAGUCCCGUAUGGGUUG	-0.434
AGUCCGUUGGCGUAAUGGUAACGCGUUUCCCUCCUAAGGAGAAGAUUGCGGGUUCGAGUCCCGUAUGGAUCG	-0.123
AGUCCGUUGGCGUAAUGGUAACGCGUUUCCCUCCUAAGGAGAAGAUUGCGGGUUCGAGUCCCGUACGGAAUG	-0.159
ACUCCUUUGGCGUAAUGGUAACGCGUCUCCCUCCUAAGGAGACGAUUGCGGGUUCGAGUCCCGUACGGGUUG	-0.343
AUUCCGUUGGCGUAAUGGUAACGCGUUUCCCUCCUAAGGAGAAGACUGCGGGUUCGAGUCCCGUACGGGUCG	-0.216
GGUCCUUUGGCGUAAUGGUAACGCGUCUCCCUCCUAAGGAGACGAUUGCGGGUUCGAGUCCCGUAAGGGGCG	-0.242
GGUCCAUUGGCGUAAUGGUAACGCGUUUCCCUCCUAAGGAGAAGACUGCGGGUUCGAGUCCCGUACGGAGUG	-0.216
GCUCCAUUGGCGUAAUGGUAACGCGUCUCCCUCCUAAGGAGAAGAUUGCGGGUUCGAGUCCCGUAUGGAGUG	-0.00476
GUUCCGUUGGCGUAAUGGUAACGCGUCUCCCUCCUAAGGAGAAGACUGCGGGUUCGAGUCCCGUAAGGGAUG	-0.108
GGUCCUUUGGCGUAAUGGUAACGCGUUUCCCUCCUAAGGAGACGAUUGCGGGUUCGAGUCCCGUAUGGAGCG	-0.311
GGUCCGUUGGCGUAAUGGUAACGCGUCUCCCUCCUAAGGAGAAGACUGCGGGUUCGAGUCCCGUAUGGGACG	-0.195
GCUCCAUUGGCGUAAUGGUAACGCGUCUCCCUCCUAAGGAGAAGAUUGCGGGUUCGAGUCCCGUAUGGAUCG	-0.0206
